What all share (format): functional, organism-based
The species named for assay [1] is Rattus norvegicus. The assay is described as follows: Reduction of Astrocyte intracellular chloride concentration at 0.1 mM. The method, boiled down: (§1)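 Primary rat astrocyte cultures (1–4-day-old Sprague-Dawley pups, oligodendrocytes not removed, >90% astrocytes) grown 3–5 weeks in serum BME. Cells equilibrated 60 min at 37 °C in chloride-HCO3 Hepes medium. Cells washed with ice-cold 0.32 M sucrose. Counts, minus time-0 background, normalized to Lowry protein. Reported as % of vehicle control ± SD, n = 4.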

The species named for assay [2] is Rattus norvegicus. Briefly: Reduction of Astrocyte intracellular chloride concentration at 0.05 mM. Put shortly:
as §1

The species named for assay [3] is Rattus norvegicus. The assay is described as follows: Reduction of Astrocyte intracellular chloride concentration at 1 mM. Put shortly: as §1
For assay [4], the species on record is Rattus norvegicus. The assay is described as follows: Reduction of Astrocyte intracellular chloride concentration at 0.01 mM. Put shortly: as §1
The species entered for assay [5] is Rattus norvegicus. The assay is described as follows: Reduction of Astrocyte intracellular chloride concentration at 0.05 mM; No data. Put shortly:
as §1

Setting [6] is: 0.5 mM, in the assay text read “0.5 mM” for “0.05 mM”.

Drawing on ChEMBL document CHEMBL1123614, “Effects of [(N-alkyl-1,3-dioxo-1H,3H-isoindolin-5-yl)oxy]alkanoic acids, [(N-alkyl-1-oxo-1H,3H-isoindolin-5-yl)oxy]butanoic acids, and related derivatives on chloride influx in primary astroglial cultures” (J Med Chem, 1987), this text covers Concentration for 34 compounds.

For `O=C(O)COc1ccc2c(c1)C(=O)N(C1CCCCC1)C2=O`, the Concentration in assay [1] was 94%; in assay [2] (0.05 mM) it was 87%.
Turning to `O=C(O)CCCOc1cc2c(c(Cl)c1Cl)C(=O)N(C1CCCC1)C2=O`, the Concentration in assay [1] amounted to 97%.
Consider `CCCN1C(=O)c2cc(OCCCC(=O)O)c(Cl)c(Cl)c2C1=O`, for which the Concentration in assay [1] was determined as 74%; in assay [2] (setting [6]), 89%.
Regarding `O=C(O)CCCOc1ccc2c(c1)C(=O)NC2=O`, the Concentration in assay [1] was 93%; in assay [2] (0.05 mM) it was 88%.
For `O=C(O)CCCOc1ccc(C(=O)NC2CCCC2)cc1Br`, the Concentration in assay [1] turned out to be 74%.
On to `CCCCN1C(=O)c2cc(Cl)c(OCCCC(=O)O)cc2C1=O`, for which the Concentration came to 95% in assay [1] and 81% in assay [2] (setting [6]).
With `CN1C(=O)c2cc(OCCCC(=O)O)c(Cl)c(Cl)c2C1=O`, the Concentration in assay [1] was determined as 91%.
For the compound `NS(=O)(=O)c1cc(C(=O)O)c(NCc2ccco2)cc1Cl`, the Concentration in assay [3] came to 21%; in assay [1] it was 79%.
In the case of `C=C(CC)C(=O)c1ccc(OCC(=O)O)c(Cl)c1Cl`, in assay [1], the Concentration was determined as 78%.
For `CCN1Cc2cc(OCCCC(=O)O)ccc2C1=O`, the Concentration was found to be 57% in assay [3]; 67% in assay [1]; 109% in assay [4]; 67% in assay [2] (setting [6]); 93% in assay [5].
The compound `O=C(O)CCCOc1ccc2c(c1)C(=O)N(C1CCCCC1)C2=O` yielded a Concentration in assay [1] of 105%.
In the case of `CCN1C(=O)c2cc(OCCCC(=O)O)c(Cl)c(Cl)c2C1=O`, the Concentration was 103% in assay [1] and 83% in assay [2] (setting [6]).
For the compound `O=C(O)CCCOc1ccc(C(=O)NC2CCCC2)c(Cl)c1Cl`, the Concentration came out at 93% in assay [1] and 78% in assay [2] (0.05 mM).
Take `CCCCN1C(=O)c2ccc(OCCCC(=O)O)cc2C1=O`: the Concentration came out at 88% in assay [1] and 69% in assay [2] (0.05 mM).
`O=C(O)CCCOc1ccc2c(c1)C(=O)N(C1CCCC1)C2=O`: the Concentration in assay [1] is 101%.
On to `CCCCN1Cc2cc(OCCCC(=O)O)ccc2C1=O`, for which the figures for the Concentration in assay [1] and in assay [2] (0.05 mM) were 97% and 76%, respectively.
In assay [1], `O=C(O)CCCOc1ccc(C(=O)NC2CCCC2)cc1Cl` had a Concentration of 83%.
On to `CCCN1C(=O)c2ccc(OCC(=O)O)cc2C1=O`, for which the Concentration in assay [1] was 103%; in assay [2] (0.05 mM) it was 110%.
Regarding `CCCCCN1C(=O)c2ccc(OCCCC(=O)O)cc2C1=O`, the Concentration came to 85% in assay [1] and 77% in assay [2] (0.05 mM).
Regarding `CN1C(=O)c2ccc(OCCCC(=O)O)cc2C1=O`, the Concentration in assay [1] was determined as 90%; in assay [2] (0.05 mM), 118%.
For the compound `O=C(O)CCCOc1ccc2c(c1)C(=O)N(CCCO)C2=O`, the Concentration in assay [1] was 75%; in assay [2] (0.05 mM), 83%.
The compound `O=C(O)CCCOc1c(Cl)cc2c(c1Cl)C(=O)N(C1CCCC1)C2=O` returned a Concentration in assay [1] of 94%.
In the case of `CCCCN1C(=O)c2cc(OCCCC(=O)O)c(Cl)c(Cl)c2C1=O`, the Concentration was 86% in assay [1] and 74% in assay [2] (setting [6]).
On to `O=C(O)COc1ccc2c(c1)C(=O)N(C1CCCC1)C2=O`, for which the Concentration was found to be 91% in assay [1] and 92% in assay [2] (0.05 mM).
As to `CN1Cc2cc(OCCCC(=O)O)ccc2C1=O`, the Concentration in assay [1] stood at 84%.
As to `CCCCCCN1C(=O)c2ccc(OCCCC(=O)O)cc2C1=O`, the Concentration worked out at 109% in assay [1] and 118% in assay [2] (setting [6]).
Regarding `CN(C(=O)c1ccc(OCCCC(=O)O)c(Cl)c1Cl)C1CCCC1`, the Concentration in assay [1] was 79%.
On to `CCN1C(=O)c2ccc(OCCCC(=O)O)cc2C1=O`, for which the Concentration stood at 104% in assay [1] and 76% in assay [2] (0.05 mM).
In the case of `CCCN1C(=O)c2ccc(OCCCC(=O)O)cc2C1=O`, the Concentration in assay [1] stood at 67%; in assay [2] (0.05 mM), 80%.
With `O=C(O)CCCOc1cc2c(cc1Cl)C(=O)N(C1CCCC1)C2`, the Concentration in assay [1] amounted to 115%.
On to `O=C(O)CCCOc1cc2c(cc1Cl)C(=O)N(C1CCCC1)C2=O`, for which, in assay [1], the Concentration amounted to 111%.
Still for that read-out and setting: the result for `O=C(O)CCCOc1ccc2c(c1Cl)C(=O)N(C1CCCC1)C2=O` reads 107%.
In the case of `CCCN1Cc2cc(OCCCC(=O)O)ccc2C1=O`, the Concentration in assay [1] stood at 98%; in assay [2] (0.05 mM), 76%.
For `O=C(O)CCCOc1ccc2c(c1)C(=O)N(CCCCO)C2=O`, the Concentration in assay [1] is 106%; in assay [2] (0.05 mM), 101%.
